# According to ChEMBL document CHEMBL1122501, “Potential antiatherosclerotic agents. 2. (Aralkylamino)- and (alkylamino) benzoic acid analogues of cetaben” (1983):
# Legend:
# [1] = target: T1, Sterol O-acyltransferase 1 (Rattus norvegicus) (UniProt O70536); test: In vitro inhibitory activity against acyl coenzyme A:cholesterol acyltransferase (ACAT); set-up: concentration or dose not given beside the values; settings: concentration not given here
# T1 sequence (whole entry): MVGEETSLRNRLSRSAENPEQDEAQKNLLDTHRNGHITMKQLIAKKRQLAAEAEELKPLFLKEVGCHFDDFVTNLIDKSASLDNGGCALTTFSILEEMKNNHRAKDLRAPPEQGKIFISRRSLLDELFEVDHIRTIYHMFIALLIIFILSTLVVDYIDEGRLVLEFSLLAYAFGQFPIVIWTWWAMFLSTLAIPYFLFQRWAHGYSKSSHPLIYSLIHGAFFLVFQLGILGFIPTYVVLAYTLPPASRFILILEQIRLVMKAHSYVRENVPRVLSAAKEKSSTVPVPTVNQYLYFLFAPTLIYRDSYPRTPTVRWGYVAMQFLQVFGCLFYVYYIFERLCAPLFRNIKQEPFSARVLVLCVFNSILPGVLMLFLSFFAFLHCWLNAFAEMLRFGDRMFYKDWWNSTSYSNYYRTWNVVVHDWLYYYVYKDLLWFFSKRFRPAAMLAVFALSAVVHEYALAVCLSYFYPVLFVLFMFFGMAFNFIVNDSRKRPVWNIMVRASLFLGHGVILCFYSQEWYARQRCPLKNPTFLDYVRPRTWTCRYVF
# Outline: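 ACAT enzyme from rat adrenal homogenate in 0.2 M KH2PO4 buffer pH 7.4, 1000g 15 min 5 °C supernatant (microsomal fraction). Supernatant + BSA (50 mg/mL) + compound at final 5.2 μg/mL + buffer preincubated 10 min 37 °C; [14C]oleoyl-CoA (0.4 μCi) added, 30 min 37 °C. Lipids extracted, TLC; cholesteryl ester zone counted. Mean % inhibition vs no-compound control; Student's t test.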
# [2] = system: Rattus norvegicus; test: In vivo Triglyceride lowering activity at dose as 0.025 % of the diet; type: functional
# Outline: (§1)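 Male CFE or CD-1 Sprague-Dawley rats, 140-150 g; 8 per control group, 4 per test group. Compound mixed into ground chow (w/w) via MeOH-CHCl3 (1:3) solution, solvent evaporated; controls got solvent-treated chow. Fed ad libitum 5 days, food intake monitored, killed fed and bled. Serum sterols and triglycerides by adapted autoanalyzer methods; mean percent of control, Student's t test.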
# [3] = system: Rattus norvegicus; test: In vivo Sterol lowering activity at dose as 0.025 % of the diet; type: functional; outline: as §1
# [4] = system: Rattus norvegicus; test: In vivo Sterol lowering activity at dose as 0.05 % of the diet; type: functional; outline: as §1
# [5] = system: Rattus norvegicus; test: In vivo sterol lowering activity dosed at 0.10 % of the diet; type: functional; outline: as §1
# [6] = system: Rattus norvegicus; test: In vivo triglyceride lowering activity dosed at 0.05 % of the diet; type: functional; outline: as §1
# [7] = system: Rattus norvegicus; test: In vivo triglyceride lowering activity dosed at 0.10 % of the diet; type: functional; outline: as §1
# [8] = system: Rattus norvegicus; test: In vivo triglyceride lowering activity, dosed at 0.03 % of the diet; type: functional; outline: as §1
# [9] = system: Rattus norvegicus; test: In vivo Sterol lowering activity at dose as 0.03 % of the diet.; type: functional; outline: as §1
# [10] = system: Rattus norvegicus; test: In vivo Sterol lowering activity at dose as 0.10 % of the diet.; type: functional; outline: as §1
# [11] = system: Rattus norvegicus; test: In vivo Triglyceride lowering activity at dose as 0.01 % of the diet; type: functional; outline: as §1
# [12] = system: Rattus norvegicus; test: In vivo Sterol lowering activity at dose as 0.01 % of the diet; type: functional; outline: as §1
# [13] = system: Rattus norvegicus; test: In vivo Triglyceride lowering activity at dose as 0.03 % of the diet.; type: functional; outline: as §1
# [14] = system: Rattus norvegicus; test: In vivo triglyceride lowering activity, dosed at 0.01 % of the diet.; type: functional; outline: as §1
# [15] = system: Rattus norvegicus; test: In vivo triglyceride lowering activity, dosed at 0.10 % of the diet.; type: functional; outline: as §1
Compound,inhibition [1] [%],Diet [2] [%],Diet [3] [%],Diet [4] [%],"serum sterol, percent of control [5] [%]",Diet [6] [%],"serum triglycerides, percent of control [7] [%]","serum triglycerides, percent of control [8] [%]","serum sterol level, percent of control [9] [%]","serum sterol, percent of control [10] [%]",Diet [11] [%],Diet [12] [%],Diet [13] [%],Diet [14] [%],Diet [15] [%]
CCCCCCCCCCOc1ccc(CNc2ccc(C(=O)O)cc2)cc1,< 35,<54,97,<90,<82,<51,<37,,,,,,,,
O=C(O)c1ccc(NCCCc2cccc(Cl)c2)cc1,29,,,,,,55,48,90,85,64,82,,,
CCCCCCCCCCCCCCCCNc1cccc(C(=O)O)c1,< 34,98,100,100,93,92,81,,,,,,,,
C=CCCCCCCCC/C=C/CCCNc1ccc(C(=O)OCC)cc1,< 50,90,<87,<85,<85,76,64,,,,,,,,
CCCCCCCCCCCCCCCCNc1ccc(C(=O)OCC)cc1,8,<70,109,103,98,<54,<69,,,,,,,,
CCCCCCCCCC/C=C/CCCNc1ccc(C(=O)OCC)cc1,< 40,90,<86,94,<86,77,83,,,,,,,,
CCCCCCCCCCCCCCCNc1ccc(C(=O)O)cc1,< 56,72,90,86,<79,80,<60,,,,,,,,
CCCCCCCCCCc1ccc(CNc2ccc(C(=O)OCC)cc2)cc1,< 19,82,90,95,99,<69,94,,,,,,,,
CCCCCCCCNc1ccc(C(=O)O)cc1,< 24,91,101,97,90,88,<67,,,,,,,,
O=C(CCCCC(=O)c1ccc(Cl)cc1)Nc1ccc(C(=O)O)cc1,40,,,,,,56,,94,97,,82,70,94,
O=C(O)c1ccc(NCCCc2ccccc2F)cc1,58,,,,,,52,55,85,81,58,87,,,
CCCCCCCCCCCCCCCCCNc1ccc(C(=O)O)cc1,< 34,80,<87,<86,87,77,<57,,,,,,,,
O=C(O)c1ccc(NCCCc2ccccc2)cc1,18,64,81,75,81,51,68,,,,,,,,
CCOC(=O)c1ccc(NC(=O)CCc2ccc(OC)cc2)cc1,26,,,,,,,,85,98,,80,89,98,105
